Data taken from ChEMBL document CHEMBL2412953, “Synthesis and biological evaluation of new N-alkylcarbazole derivatives as STAT3 inhibitors: preliminary study” (Eur J Med Chem, 2013).
Active and inactive are the calls of the source. The calls are words filed in the database; no cut-off is given here.

Columns and labels:
[1] = biological target: Signal transducer and activator of transcription 3 (Homo sapiens) (UniProt P40763); experiment: Inhibition of IL-6-stimulated STAT3 activation in human THP1 cells at 50 uM incubated for 30 mins prior to IL-6 stimulation measured after 15 mins by EMSA relative to control; type: cell-based; details: THP-1
Sequence of Signal transducer and activator of transcription 3 (Homo sapiens) (P40763 whole entry): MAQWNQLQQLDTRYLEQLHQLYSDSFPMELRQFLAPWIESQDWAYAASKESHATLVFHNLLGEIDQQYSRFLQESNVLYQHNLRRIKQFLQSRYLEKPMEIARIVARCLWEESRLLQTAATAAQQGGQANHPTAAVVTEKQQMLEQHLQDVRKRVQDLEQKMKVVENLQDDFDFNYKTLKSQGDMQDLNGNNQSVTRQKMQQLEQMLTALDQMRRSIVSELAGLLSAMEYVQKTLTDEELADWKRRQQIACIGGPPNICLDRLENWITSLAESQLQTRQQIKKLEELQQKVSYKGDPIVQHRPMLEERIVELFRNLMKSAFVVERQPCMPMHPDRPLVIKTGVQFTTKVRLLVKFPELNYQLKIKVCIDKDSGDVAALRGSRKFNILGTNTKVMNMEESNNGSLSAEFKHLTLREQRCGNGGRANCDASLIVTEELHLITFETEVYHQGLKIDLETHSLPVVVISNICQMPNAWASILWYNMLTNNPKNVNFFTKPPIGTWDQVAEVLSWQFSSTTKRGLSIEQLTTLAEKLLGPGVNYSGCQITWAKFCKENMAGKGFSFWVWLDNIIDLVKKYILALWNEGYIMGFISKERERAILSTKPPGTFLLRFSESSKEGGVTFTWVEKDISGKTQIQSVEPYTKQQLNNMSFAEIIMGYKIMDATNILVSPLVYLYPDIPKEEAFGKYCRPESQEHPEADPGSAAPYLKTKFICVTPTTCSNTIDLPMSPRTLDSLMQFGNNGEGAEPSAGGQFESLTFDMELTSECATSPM
Outline: (§1)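 THP-1 cells (1.5 × 10⁶/mL; RPMI 1640, 10% FBS, 37 °C, 5% CO₂) pretreated 30 min with compound, then IL-6 20 ng/mL for 15 min. Nuclear extracts, made with protease inhibitors, were assayed for STAT3 DNA-binding by EMSA in Hepes pH 7.9 buffer with poly(dI-dC). Gel bands quantified by densitometry; % inhibition versus IL-6 alone, mean ± SD.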

THP-1 [2] = experiment: Inhibition of TNFalpha and LPS-induced NFkappaB activation in human THP1 cells at 50 uM incubated for 30 mins prior to TNFalpha and LPS-induction measured after 30 mins by EMSA; type: cell-based
Outline: (§2)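 THP-1 cells (1.5 × 10⁶/mL) pretreated 30 min with compound, then stimulated 30 min with IFNγ (STAT1) or TNFα plus LPS (NF-κB). Nuclear extracts were analysed for DNA-binding by EMSA.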

[3] = biological target: Signal transducer and activator of transcription 3 (Homo sapiens) (UniProt P40763); experiment: Inhibition of IL-6-induced cytosolic STAT3 phosphorylation at Tyr705 in human THP1 cells at 50 uM incubated for 30 mins prior to IL-6 induction measured after 15 mins by Western blot analysis; type: cell-based; details: THP-1
Outline: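 THP-1 cells (1.5 × 10⁶/mL) pretreated 30 min, then IL-6 20 ng/mL for 15 min. Cells were lysed at 4 °C in HEPES pH 7.4 NP-40 buffer with protease and phosphatase inhibitors. Lysate protein was run on 7.5% SDS-PAGE, blotted to PVDF and probed overnight at 4 °C with rabbit anti-phospho-Tyr705 STAT3.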

[4] = biological target: T1, Signal transducer and activator of transcription 1-alpha/beta (Homo sapiens) (UniProt P42224); experiment: Inhibition of IFNgamma-induced STAT1 activation in human THP1 cells at 50 uM incubated for 30 mins prior to IFNgamma induction measured after 30 mins by EMSA; type: cell-based; details: THP-1; outline: as §2
T1 sequence (whole entry): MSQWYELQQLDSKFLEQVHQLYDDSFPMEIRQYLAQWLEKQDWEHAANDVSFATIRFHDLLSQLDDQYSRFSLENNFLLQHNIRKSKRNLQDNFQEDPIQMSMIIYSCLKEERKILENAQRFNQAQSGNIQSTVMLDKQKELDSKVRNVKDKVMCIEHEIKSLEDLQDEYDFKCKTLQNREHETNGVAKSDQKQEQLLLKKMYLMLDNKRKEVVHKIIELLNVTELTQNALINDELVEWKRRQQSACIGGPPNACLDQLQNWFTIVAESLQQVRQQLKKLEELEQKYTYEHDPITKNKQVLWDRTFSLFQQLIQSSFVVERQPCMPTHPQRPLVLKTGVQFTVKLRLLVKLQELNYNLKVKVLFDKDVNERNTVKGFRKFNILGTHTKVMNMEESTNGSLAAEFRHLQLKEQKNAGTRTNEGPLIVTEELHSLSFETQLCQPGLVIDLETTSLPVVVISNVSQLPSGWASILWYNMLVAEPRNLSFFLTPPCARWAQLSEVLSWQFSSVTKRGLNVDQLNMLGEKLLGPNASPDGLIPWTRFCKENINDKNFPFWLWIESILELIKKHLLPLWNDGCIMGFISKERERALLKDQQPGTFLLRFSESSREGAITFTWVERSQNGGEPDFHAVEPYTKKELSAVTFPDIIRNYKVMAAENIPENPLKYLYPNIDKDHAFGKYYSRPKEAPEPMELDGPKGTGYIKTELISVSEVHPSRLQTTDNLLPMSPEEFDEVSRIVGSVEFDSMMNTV

THP-1 [5] = experiment: Effect on total STAT3 level in IL-6-stimulated human THP1 cells at 50 uM incubated for 30 mins prior to IL-6 stimulation measured after 15 mins by Western blot analysis; type: functional, cell-based
[6] = biological target: Signal transducer and activator of transcription 3 (Homo sapiens) (UniProt P40763); experiment: Inhibition of IL-6-stimulated STAT3 activation in human THP1 cells at 100 uM incubated for 30 mins prior to IL-6 stimulation measured after 15 mins by EMSA relative to control; type: cell-based; details: THP-1; outline: as §1

**Q.** Which inhibition [1] does the source give for `COC(=O)c1cc(OCCCCCCn2c3ccc(OC)cc3c3c(C)ccc(C)c32)cc(C(=O)OC)c1` here?
**A.** The inhibition was 95%.

**Q.** And the inhibition (THP-1 [2])?
**A.** The inhibition was “inactive”.

**Q.** What about the inhibition [3] of the same molecule?
**A.** The inhibition was “Active”.

**Q.** And the inhibition [4]?
**A.** The inhibition was “inactive”.

**Q.** And the Activity (THP-1 [5])?
**A.** Its Activity is “inactive”.

**Q.** How did the inhibition [6] turn out when `COC(=O)c1ccccc1OCCCCCCn1c2ccc(OC)cc2c2c(C)ccc(C)c21` was run?
**A.** The inhibition was 1%.

**Q.** With `COC(=O)c1ccccc1OCCCCCCCn1c2ccc(OC)cc2c2c(C)ccc(C)c21` as the molecule, how does the inhibition [6] read?
**A.** The inhibition was 6%.

**Q.** `COC(=O)c1cc(OCCCCCCn2c3ccccc3c3ccc(O)cc32)cc(C(=O)OC)c1` was tested. Which inhibition [6] did it give?
**A.** The inhibition was 1%.

**Q.** How did the inhibition [6] turn out when `COC(=O)c1cc(OCCCCCCCn2c3ccccc3c3ccc(O)cc32)cc(C(=O)OC)c1` was run?
**A.** The inhibition was 5%.

**Q.** For `COC(=O)c1ccccc1OCCCCCCn1c2ccccc2c2ccc(O)cc21`, which inhibition [6] is on record?
**A.** Its inhibition is 1%.

**Q.** With `COC(=O)c1cc(OCCCCCn2c3ccccc3c3ccc(O)cc32)cc(C(=O)OC)c1` as the molecule, how does the inhibition [6] read?
**A.** The inhibition was 1%.

**Q.** `COC(=O)c1cc(OCCCCCn2c3ccccc3c3c(O)cccc32)cc(C(=O)OC)c1` was tested. Which inhibition [6] did it give?
**A.** Its inhibition is 20%.

**Q.** What does the source list for `COC(=O)c1cc(OCCCCCn2c3ccc(OC)cc3c3c(C)ccc(C)c32)cc(C(=O)OC)c1`?
**A.** inhibition [1]: 50%; inhibition (THP-1 [2]): inactive; inhibition [3]: Active; inhibition [4]: inactive; Activity (THP-1 [5]): inactive

**Q.** For `COC(=O)c1ccccc1OCCCCCn1c2ccc(OC)cc2c2c(C)ccc(C)c21`, which inhibition [6] is on record?
**A.** Its inhibition is 3%.

**Q.** What does the source list for `COC(=O)c1cc(OCCCCCCCn2c3ccc(OC)cc3c3c(C)ccc(C)c32)cc(C(=O)OC)c1`?
**A.** inhibition [1]: 90%; inhibition (THP-1 [2]): inactive; inhibition [3]: Active; inhibition [4]: inactive; Activity (THP-1 [5]): inactive

**Q.** Which inhibition [6] does the source give for `COC(=O)c1cc(OCCCCCCCn2c3ccccc3c3c(O)cccc32)cc(C(=O)OC)c1` here?
**A.** Its inhibition is 6%.

**Q.** How did the inhibition [6] turn out when `COC(=O)c1ccccc1OCCCCCCn1c2ccccc2c2c(O)cccc21` was run?
**A.** The inhibition was 3%.

**Q.** With `COC(=O)c1cc(OCCCCCCn2c3ccccc3c3c(O)cccc32)cc(C(=O)OC)c1` as the molecule, how does the inhibition [6] read?
**A.** The inhibition was 5%.
